The record followed here is ChEMBL document CHEMBL2040730, “Synthesis of berbamine acetyl glycosides and evaluation of antitumor activity” (Eur J Med Chem, 2012).

pIC50: −log10 of the molar value.

What all share (format): functional, cell-based
One test has as its system A549. In words: Cytotoxicity against human A549 cells after 2 days by MTT assay. Summed up:
(§1)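 Cells were seeded at 5 × 10³ per well and exposed to eight compound concentrations (50, 25, 12.5, 6.25, 3.13, 1.56, 0.78, 0.39), with positive and blank controls. Incubation was 2 days at 37 °C and 5% CO₂. MTT (5 mg/mL stock) was then added for 4 h. After the supernatant was removed, formazan was dissolved in DMSO for 20 min at room temperature. OD was read at 570 nm, and viability was expressed as % of compound-free medium controls.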
On the technique in general: Tetrazolium assays rely on reduction of a dye to a coloured formazan, in cell work by metabolically active cells.

The next test relates to L1210. In words: Cytotoxicity against mouse L1210 cells after 2 days by MTT assay. In a few lines:
as §1

For the next test, the system named is K562. Briefly: Cytotoxicity against human K562 cells after 2 days by MTT assay. In a few lines: as §1

By pIC50 is commonly meant the IC50 on a negative log10 scale, so that one unit is a factor of ten. The low end stands for a high IC50, the high end for a low IC50.

Take `COc1cc2c3cc1Oc1c(OC)c(OC)cc4c1[C@@H](Cc1ccc(O[C@@H]5O[C@H](COC(C)=O)[C@@H](OC(C)=O)[C@H](OC(C)=O)[C@H]5OC(C)=O)c(c1)Oc1ccc(cc1)C[C@@H]3N(C)CC2)N(C)CC4`: the pIC50 is 4.53 in the test with A549 (Homo sapiens, A549, 48 h); 6.24 with L1210 (Mus musculus, L1210, 48 h); 5.71 in the test on K562 (Homo sapiens, K562, 48 h).

For `COc1cc2c3cc1Oc1c(OC)c(OC)cc4c1[C@@H](Cc1ccc(O[C@@H]5O[C@H](COC(C)=O)[C@H](OC(C)=O)[C@H](OC(C)=O)[C@H]5OC(C)=O)c(c1)Oc1ccc(cc1)C[C@@H]3N(C)CC2)N(C)CC4`, the pIC50 was 4.37 in the test on A549 (Homo sapiens, A549, 48 h); 5.66 in the test on L1210 (Mus musculus, L1210, 48 h); 5.69 with K562 (Homo sapiens, K562, 48 h).

With `COc1cc2c3cc1Oc1c(OC)c(OC)cc4c1[C@@H](Cc1ccc(O[C@@H]5OC[C@@H](OC(C)=O)[C@H](OC(C)=O)[C@H]5OC(C)=O)c(c1)Oc1ccc(cc1)C[C@@H]3N(C)CC2)N(C)CC4`, the pIC50 in the test with A549 (Homo sapiens, A549, 48 h) was not above 4.30; in the test on L1210 (Mus musculus, L1210, 48 h), 5.90; in the test with K562 (Homo sapiens, K562, 48 h) it was 5.81.

Turning to `COc1cc2c3cc1Oc1c(OC)c(OC)cc4c1[C@@H](Cc1ccc(O[C@@H]5O[C@H](COC(C)=O)[C@@H](O[C@@H]6O[C@H](COC(C)=O)[C@@H](OC(C)=O)[C@H](OC(C)=O)[C@H]6OC(C)=O)[C@H](OC(C)=O)[C@H]5OC(C)=O)c(c1)Oc1ccc(cc1)C[C@@H]3N(C)CC2)N(C)CC4` [listing 1 of 2 here], the pIC50 is 4.56 in the test on A549 (Homo sapiens, A549, 48 h); 6.52 in the test with L1210 (l1210); 5.65 with K562 (k562).

`COc1cc2c3cc1Oc1c(OC)c(OC)cc4c1[C@@H](Cc1ccc(O[C@@H]5O[C@H](COC(C)=O)[C@@H](O[C@@H]6O[C@H](COC(C)=O)[C@H](OC(C)=O)[C@H](OC(C)=O)[C@H]6OC(C)=O)[C@H](OC(C)=O)[C@H]5OC(C)=O)c(c1)Oc1ccc(cc1)C[C@@H]3N(C)CC2)N(C)CC4`: the negative logarithm of the IC50 (pIC50) is not above 4.30 in the test on A549 (Homo sapiens, A549, 48 h); 5.69 in the test on L1210 (Mus musculus, L1210, 48 h); 5.45 in the test on K562 (Homo sapiens, K562, 48 h).

For `COc1cc2c3cc1Oc1c(OC)c(OC)cc4c1[C@@H](Cc1ccc(O[C@H]5O[C@@H](COC(C)=O)[C@H](OC(C)=O)[C@@H](OC(C)=O)[C@@H]5OC(C)=O)c(c1)Oc1ccc(cc1)C[C@@H]3N(C)CC2)N(C)CC4`, the pIC50 with A549 (Homo sapiens, A549, 48 h) is not above 4.30; with L1210 (Mus musculus, L1210, 48 h), 5.56; in the test with K562 (Homo sapiens, K562, 48 h), not above 4.30.

As for `COc1cc2c3cc1Oc1c(OC)c(OC)cc4c1[C@@H](Cc1ccc(O[C@@H]5O[C@H](CO)[C@@H](O[C@@H]6O[C@H](CO)[C@@H](O)[C@H](O)[C@H]6O)[C@H](O)[C@H]5O)c(c1)Oc1ccc(cc1)C[C@@H]3N(C)CC2)N(C)CC4`, the pIC50 in the test on A549 (Homo sapiens, A549, 48 h) is not above 4.30; with L1210 (Mus musculus, L1210, 48 h) it was 4.97; with K562 (Homo sapiens, K562, 48 h), not above 4.30.

Regarding `COc1cc2c3cc1Oc1c(OC)c(OC)cc4c1[C@@H](Cc1ccc(O)c(c1)Oc1ccc(cc1)C[C@@H]3N(C)CC2)N(C)CC4`, the pIC50 was 4.40 in the test with A549 (Homo sapiens, A549, 48 h); 5.56 in the test with L1210 (Mus musculus, L1210, 48 h); 5.40 in the test with K562 (Homo sapiens, K562, 48 h).

Take `COc1cc2c3cc1Oc1c(OC)c(OC)cc4c1[C@@H](Cc1ccc(O[C@@H]5O[C@H](COC(C)=O)[C@@H](O[C@@H]6O[C@H](COC(C)=O)[C@@H](OC(C)=O)[C@H](OC(C)=O)[C@H]6OC(C)=O)[C@H](OC(C)=O)[C@H]5OC(C)=O)c(c1)Oc1ccc(cc1)C[C@@H]3N(C)CC2)N(C)CC4` [listing 2 of 2 here]: the pIC50 in the test on A549 (a549) is not above 4.30; in the test with L1210 (l1210), 5.73; in the test on K562 (k562), not above 4.30.
